# From PubChem
# A selection: hits, their analogues and other compounds. The true share with any hit is near 5.4%.
# Ecoli WT expand: E. coli BW25113 growth inhibition, expanded screen | growth inhibition, % at 100 µM | AID 710 | OD600 absorbance | 98,000 tested, 0.15% active;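 active = growth inhibition above about 50% at one test dose, limit read from the data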;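 also: growth measured after 20 h incubation at 37 °C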
# PLAP act: activators of human placental alkaline phosphatase | 96,000 tested, 1.2% active | activation fold at 20 µM | purified PLAP enzyme, luminescent substrate read-out; active compounds read high; in the data active = activation fold above about 2
# HePTP inh: inhibitors of human HePTP phosphatase; 110,000 tested, 0.64% active; inhibition, % at 20 µM; P35236; recombinant HePTP phosphatase activity, OD absorbance; in the data active = inhibition above about 50%
# Target sequence (P35236 whole entry, looked up): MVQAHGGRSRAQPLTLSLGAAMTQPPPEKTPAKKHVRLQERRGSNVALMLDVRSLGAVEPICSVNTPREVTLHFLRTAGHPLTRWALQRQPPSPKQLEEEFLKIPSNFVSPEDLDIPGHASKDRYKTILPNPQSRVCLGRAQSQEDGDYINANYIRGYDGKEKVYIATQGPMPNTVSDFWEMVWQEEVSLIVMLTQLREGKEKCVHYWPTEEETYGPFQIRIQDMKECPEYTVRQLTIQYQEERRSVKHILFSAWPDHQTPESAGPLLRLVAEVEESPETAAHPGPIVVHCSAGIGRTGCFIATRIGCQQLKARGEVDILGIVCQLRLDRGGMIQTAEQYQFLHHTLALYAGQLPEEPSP
# Ecoli tolC: E. coli tolC mutant growth inhibition. E. coli BW25113 tolC mutant growth, OD615. growth inhibition, % at 10 µM (by protocol). 65,000 tested, 2.2% active. AID 573;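 active = growth inhibition at or above a cutoff equal to the mean over every tested compound plus 3 SD, cut at about 60% in these data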;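 also: growth measured after 20 h incubation at 37 °C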
#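 Signal: optical density read at 615 nm; Assay system: E. coli ΔtolC::kan strain BW25113; Times: 20 h incubation with compound, 37 °C; Dosing: 10 µM final, single dose.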
# PostGolgi ctrl: inhibits growth of the yeast control strain; efflux-deficient yeast background strain, growth absorbance A615, 16 h; inhibition, % at 10 µM; 98,000 tested, 5% active; AID 738
# PostGolgi yeast: growth inhibition of a yeast mutant, post-Golgi transport screen | 98,000 tested, 0.9% active | inhibition, % at 10 µM | post-Golgi transport phenotypic cell assay;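 also: yeast cells grown in 1536-well plates; yeast grown about 18 h at 30C before absorbance read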
# Numbers stand for hits; n = inactive; x = not tested or not shown. Rule as the data show it, unless noted: active = inhibition above about 30%; inactive = the rest.
SMILES,Ecoli WT expand,PLAP act,HePTP inh,Ecoli tolC,PostGolgi ctrl,PostGolgi yeast
Cc1cc2n(n1)C(c1ccc(O)cc1)Nc1ccccc1-2 (stereo not given),n,n,n,n,n,n
COc1cccc(-c2csc(N3CCN(S(=O)(=O)c4ccc(F)cc4)CC3)n2)c1,n,n,n,n,37,n
COc1ccc(-c2noc(CCC(=O)Nc3cccc(C)c3)n2)cc1,n,n,n,n,n,n
Cc1cc(NC(=O)c2ccc(S(=O)(=O)N3CCOCC3)cc2)nc2c1c(=O)oc1ccccc12,n,n,n,n,n,31.3
O=C1NC(=S)N/C1=C/c1ccc(OCc2cccc(C(=O)O)c2)cc1,x,x,103.1,x,x,x
COc1ccccc1C(=O)N1c2ccccc2C(Nc2ccccc2)CC1C (stereo not given),x,x,n,x,x,x
COc1ccc(C2/C(=C(/O)c3ccccc3)C(=O)C(=O)N2c2cccc(C(F)(F)F)c2)cc1OC (stereo not given),x,x,n,x,x,x
CCOC(=O)C1=C(C)NC2=C(C(=O)CC(c3ccccc3)C2)C1c1ccc(Cl)cc1 (stereo not given),x,x,n,x,x,x
CCOCCCNC(=S)NNC(=O)CCn1nc(C)c(Br)c1C,n,2.9,x,x,n,n
N#C/C(=C\C=C\c1ccccc1)C(=O)NCC1CCCO1 (stereo not given),x,x,n,x,x,x
Cc1cc(C)nc(NC(=O)CSc2nc3ccccc3s2)n1,n,n,x,x,n,n
CC(Nc1nc(-c2ccccc2O)nc2ccccc12)c1ccccc1 (stereo not given),x,x,n,x,x,x
N#Cc1nc(COc2ccc(-c3ccccc3)cc2)oc1NCCCN1CCOCC1,n,n,n,n,n,78
Cc1ccc(NC(=O)/C=C/c2ccc([N+](=O)[O-])cc2)cc1C,x,x,n,x,x,x
C=CCOC(=O)C1=C(C)Nc2ncnn2C1c1cc(Br)ccc1F (stereo not given),n,n,n,n,n,n
COc1ccc(CCNc2nc(C)nc3c2oc2ccccc23)cc1OC,n,2,n,x,n,n
COc1ccc(-n2nc(C(=O)NCC(=O)NCC3CCCO3)c3ccccc3c2=O)c(OC)c1 (stereo not given),n,n,n,n,n,n
Cc1ccc(-c2ccccc2)n1-c1ccc(O)c(C(=O)O)c1,x,x,96,x,x,x
CCOC(=O)N1CCC(NC(=O)C2CCN(C(=O)N3CCOc4ccccc43)CC2)CC1,n,2.1,n,n,n,n
COC(=O)c1cc(-c2cccc(Br)c2)nc2ccccc12,x,x,n,x,x,x
CC1(C)CNC(=O)c2sc(N)nc2C1,x,x,n,x,x,x
Cc1cccc(C)c1OC(=O)C(C)N1C(=O)c2ccccc2C1=O (stereo not given),x,x,n,x,x,x
OC1(c2cn(Cc3ccccc3)nn2)CCCCC1,n,n,n,n,38,n
Cc1csc(Sc2nc3c(c(=O)[nH]c(=O)n3C)n2CCCc2ccccc2)n1,n,n,n,n,45,n
CCOCC(=O)Nc1cc(-c2cn3cccnc3n2)ccc1C,n,n,n,n,36.0,n
SMILES,Ecoli WT expand,PLAP act,HePTP inh,Ecoli tolC,PostGolgi ctrl,PostGolgi yeast
CCCc1cc(C(=O)N2CCN(c3ccccc3C)CC2)cs1,n,n,n,100,38,n
Cn1c(NCc2ccccc2)cc(=O)n(C)c1=O,n,n,n,n,n,n
Cc1nnc(NC(=O)C2CCCN(S(=O)(=O)c3ccccc3C(F)(F)F)C2)s1 (stereo not given),n,n,n,n,42,n
CCn1cc(C(=O)O)c(=O)c2cnc(N3CCN(C(=O)Nc4ccccc4)CC3)nc21,x,x,x,100,x,x
COc1ccccc1-c1c(C)nn2c(N3CCCCCC3)cc(C)nc12,n,n,n,n,31,n
Cn1c(SCc2nc3ccccc3[nH]2)nnc1-c1cccs1,n,n,n,n,n,n
COc1cc(-c2nnc(SC(C)C(=O)Nc3c(C)n(C)n(-c4ccccc4)c3=O)o2)cc(OC)c1OC (stereo not given),n,2,x,x,n,n
COc1ccc(-n2c(C)c(C(C)=O)c3cc(O)ccc32)cc1,n,n,n,n,32,n
COc1ccc(C2C(C#N)=C(N)N(c3sc4c(c3C#N)CCCC4)C3=C2C(=O)CC(C)(C)C3)cc1 (stereo not given),n,n,x,x,n,n
Cc1nc(SCC(=O)c2ccc(F)cc2)n[nH]1,n,2.3,n,n,n,n
CCOc1ccc(C2/C(=C(/O)c3ccc(F)cc3)C(=O)C(=O)N2CCCN(C)C)cc1 (stereo not given),n,n,n,n,44.1,n
CCc1ccc(/C=N/NC(=O)c2cc(-c3ccccc3OC)nc3ccccc23)s1,n,n,x,x,75.4,n
Cc1cc(C)n(-c2nc(NCCCO)c3c4c(sc3n2)CCCC4)n1,n,n,n,n,35,n
COc1ccc(/C=C2\SC(=S)N(C(C(=O)O)C(C)C)C2=O)c(OC)c1 (stereo not given),x,x,n,x,x,x
O=C(Nc1ccc(Cl)c(C(F)(F)F)c1)c1ccc(Br)cc1,x,x,n,x,x,x
N#Cc1ccc(CSc2nnc(Cc3cccs3)n2Cc2ccco2)cc1,n,n,n,n,n,n
COc1cc(C2C3=C(CC(C)(C)CC3=O)OC3=C2C(=O)CC(C)(C)C3)ccc1OCc1ccccc1,x,x,n,x,x,x
COc1ccc(CN2CCN(C3CCCCCC3)CC2)c(OC)c1OC,x,x,n,x,x,x
CCCCc1nc(N2CCOCC2)c(C#N)c2c1COC(C)(C)C2,n,n,n,n,n,n
CC1CCN(C(=O)COc2ccccc2F)CC1,n,n,n,n,n,n
CCc1nnc(NC(=O)c2ccc(COc3ccccc3)o2)s1,n,n,n,n,53.3,n
COC(=O)c1sccc1NC(=O)/C=C/c1ccc([N+](=O)[O-])cc1,x,x,n,x,x,x
O=C(Nc1ccc(Cl)cc1)N1CCN(c2ccc3nnc(-c4ccc(F)cc4)n3n2)CC1,n,n,n,n,n,n
COc1ccc(C)cc1NC(=O)COc1ccc(Br)c(C)c1,x,x,n,x,x,x
Cc1ccc(-c2nc3cccnc3o2)cc1NC(=O)COc1ccc(C(C)(C)C)cc1,n,n,n,x,42,n
SMILES,Ecoli WT expand,PLAP act,HePTP inh,Ecoli tolC,PostGolgi ctrl,PostGolgi yeast
CC(C)(C)S(=O)(=O)c1cnc2c(-c3ccc(F)cc3)cnn2c1N,n,n,x,x,n,n
Cc1cc(C)nc(Sc2c(C)nn(-c3ccccc3)c2C)n1,n,n,n,n,n,n
c1ccc(-c2oc3ncnc(NCCCN4CCOCC4)c3c2-c2ccccc2)cc1,n,n,n,n,67,n
COC(=O)COc1ccc(/C=C2\C(=O)NC(=O)N(c3ccc(Cl)cc3)C2=O)cc1OC,x,x,n,x,x,x
CC1CC(C)CN(c2ncc3c(n2)CC(c2ccccc2)CC3=O)C1 (stereo not given),n,n,n,n,50,n
CC(=O)Nc1ccc(C(=O)CSc2nnc3scc(-c4ccccc4)n23)cc1,n,n,n,n,n,n
CCc1cc(/C(Cc2ccccn2)=N\O)c(O)cc1O,n,n,x,x,n,n
